Laboratory results reported in ChEMBL document CHEMBL1144157, “Synthesis of new 1-phenyl-3-{4-[(2E)-3-phenylprop-2-enoyl]phenyl}-thiourea and urea derivatives with anti-nociceptive activity” (2008).
Activity calls are given as the source filed them.

Assays:
Mus musculus [1] = test: Antinociceptive activity against acetic acid-induced abdominal constrictions in Swiss mouse assessed as maximal inhibition at 10 mg/kg, ip pretreated 30 mins before acetic acid challenge; assay type: functional; details: Abdomen, route intraperitoneal
Outline: (§1)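 Swiss mice (25–35 g), 10 ml/kg ip of compound (1–60 mg/kg) or 0.9% NaCl control, given 30 min before ip 0.6% acetic acid. Abdominal constrictions with hind-limb stretching counted cumulatively over 20 min, mice in separate glass funnels at 20–22 °C. Groups of six to eight. ID50 is the geometric mean with 95% confidence limits, found by graphical interpolation.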

Mus musculus [2] = test: Antinociceptive activity against acetic acid-induced abdominal constrictions in ip dosed Swiss mouse pretreated 30 mins before acetic acid challenge; assay type: functional; details: Abdomen; for ED50: read-out: ID50 (the source's name); outline: as §1
Mus musculus [3] = test: Antinociceptive activity against formalin-induced paw pain in ip dosed Swiss mouse pretreated 30 mins before formalin challenge assessed after 0 to 5 mins; assay type: functional; details: for ED50: read-out: ID50 (the source's name)
Outline: (§2)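 Mice given compound (6–30 mg/kg, ip) or saline 30 min before intraplantar injection into the right hind paw of 20 µl 2.5% formalin (0.92% formaldehyde) in saline. Paw-licking time scored in a glass cylinder with a 45° mirror, 0–5 min (early phase) and 15–30 min (late phase). n = 6. ID50 as geometric mean with 95% confidence limits.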

Mus musculus [4] = test: Antinociceptive activity against acetic acid-induced abdominal constrictions in po dosed Swiss mouse pretreated 30 mins before acetic acid challenge; assay type: functional; details: Abdomen, read-out: ID50 (the source's name)
Outline: (§3)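 Oral pretreatment (50–200 mg/kg) of Swiss mice before ip 0.6% acetic acid. Writhing (abdominal contractions plus hind-limb stretching) counted cumulatively for 20 min at 20–22 °C. Six animals per group, mean ± s.e.m. ID50 with 95% confidence limits obtained by graphical interpolation.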

Mus musculus [5] = test: Antinociceptive activity against capsaicin-induced paw pain in Swiss mouse assessed as maximal inhibition at 10 mg/kg, ip pretreated 30 mins before capsaicin challenge; assay type: functional, organism-based; parameters: dose 10 mg/kg
Mus musculus [6] = test: Antinociceptive activity against acetic acid-induced abdominal constrictions in Swiss mouse at 60 mg/kg, ip pretreated 30 mins before acetic acid challenge; assay type: functional, organism-based; parameters: dose 60 mg/kg; details: Abdomen; outline: as §1
Mus musculus [7] = test: Antinociceptive activity against formalin-induced paw pain in Swiss mouse assessed as maximal inhibition at 10 mg/kg, ip pretreated 30 mins before formalin challenge assessed after 15 to 30 mins; assay type: functional; details: route intraperitoneal; outline: as §2
Mus musculus [8] = test: Antinociceptive activity against glutamate-induced paw pain in ip dosed Swiss mouse pretreated 30 mins before glutamate challenge; assay type: functional; details: read-out: ID50 (the source's name)
Outline: (§4)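 Mice treated ip (6–30 mg/kg) 30 min before intraplantar injection into the right hind paw of 20 µl glutamate in PBS (30 µmol/paw). Time spent licking or biting the paw timed over 0–15 min in glass cylinders. n = 6. ID50 reported with 95% confidence limits.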

Mus musculus [9] = test: Antinociceptive activity against acetic acid-induced abdominal constrictions in Swiss mouse assessed as maximal inhibition at 100 mg/kg, po pretreated 30 mins before acetic acid challenge; assay type: functional; details: Abdomen; outline: as §3
Mus musculus [10] = test: Antinociceptive activity against formalin-induced paw pain in Swiss mouse assessed as maximal inhibition at 6 mg/kg, ip pretreated 30 mins before formalin challenge assessed after 15 to 30 mins; assay type: functional; details: route intraperitoneal; outline: as §2
Mus musculus [11] = test: Antinociceptive activity against glutamate-induced paw pain in Swiss mouse assessed as maximal inhibition at 30 mg/kg, ip pretreated 30 mins before glutamate challenge; assay type: functional; details: route intraperitoneal; outline: as §4
Mus musculus [12] = test: Antinociceptive activity against formalin-induced paw pain in ip dosed Swiss mouse pretreated 30 mins before formalin challenge assessed after 15 to 30 mins; assay type: functional; details: for ED50: read-out: ID50 (the source's name); outline: as §2
Mus musculus [13] = test: Antinociceptive activity against glutamate-induced paw pain in Swiss mouse assessed as maximal inhibition at 10 mg/kg, ip pretreated 30 mins before glutamate challenge; assay type: functional; details: route intraperitoneal; outline: as §4
Mus musculus [14] = test: Antinociceptive activity against formalin-induced paw pain in Swiss mouse assessed as maximal inhibition at 30 mg/kg, ip pretreated 30 mins before formalin challenge assessed after 15 to 30 mins; assay type: functional; details: route intraperitoneal; outline: as §2
Mus musculus [15] = test: Antinociceptive activity against formalin-induced paw pain in Swiss mouse assessed as maximal inhibition at 10 mg/kg, ip pretreated 30 mins before formalin challenge assessed after 0 to 5 mins; assay type: functional; details: route intraperitoneal; outline: as §2
Mus musculus [16] = test: Antinociceptive activity against formalin-induced paw pain in Swiss mouse assessed as maximal inhibition at 30 mg/kg, ip pretreated 30 mins before formalin challenge assessed after 0 to 5 mins; assay type: functional; details: route intraperitoneal; outline: as §2
Mus musculus [17] = test: Antinociceptive activity against acetic acid-induced abdominal constrictions in Swiss mouse assessed as maximal inhibition at 50 mg/kg, po pretreated 30 mins before acetic acid challenge; assay type: functional; details: Abdomen; outline: as §3
Mus musculus [18] = test: Antinociceptive activity against acetic acid-induced abdominal constrictions in Swiss mouse assessed as maximal inhibition at 200 mg/kg, po pretreated 30 mins before acetic acid challenge; assay type: functional; details: Abdomen; outline: as §3
Mus musculus [19] = test: Antinociceptive activity against heat-induced paw licking in Swiss mouse assessed as increase in licking latency period at 10 mg/kg, ip pretreated 30 mins before heat challenge by hot plate method; assay type: functional, organism-based; parameters: dose 10 mg/kg
Outline: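 Mice dosed ip (10 mg/kg), saline, or morphine sc, 30 min before placement on a plate held at 56 ± 1 °C. Latency to hind-paw licking, paw shaking or jumping recorded. Animals with baseline latency above 20 s excluded; cut-off 30 s. n = 6.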

O=C(Nc1ccc(Cl)cc1)Nc1ccc(C(=O)/C=C/c2ccccc2)cc1
inhibition in vivo at 10 mg/kg (Mus musculus [1]): 74.6%
Activity (Mus musculus [2]): Dose-dependent effect
ED50 (Mus musculus [2]): 7.25 µmol/kg

CC(=O)Nc1ccc(O)cc1 [ACETAMINOPHEN]
Activity (Mus musculus [3]): inactive
ED50 (Mus musculus [4]): 1140 µmol/kg
inhibition in vivo at 10 mg/kg (Mus musculus [1]): 38%
Activity (Mus musculus [5]): inactive

Cc1ccc(/C=C/C(=O)c2ccc(NC(=O)Nc3ccc(Cl)cc3)cc2)cc1
inhibition in vivo at 10 mg/kg (Mus musculus [1]): 42.8%
Activity (Mus musculus [2]): Dose-dependent effect
ED50 (Mus musculus [2]): 39.7 µmol/kg

O=C(Nc1ccc(Cl)cc1)Nc1ccc(C(=O)/C=C/c2ccc(Cl)c(Cl)c2)cc1
inhibition in vivo at 10 mg/kg (Mus musculus [1]): 21.6%
Activity (Mus musculus [6]): inactive

CC(=O)Oc1ccccc1C(=O)O [ASPIRIN]
Activity (Mus musculus [3]): inactive
ED50 (Mus musculus [4]): 605 µmol/kg
inhibition in vivo at 10 mg/kg (Mus musculus [1]): 35%
Activity (Mus musculus [5]): inactive

O=C(/C=C/c1ccc(Cl)c(Cl)c1)c1ccc(NC(=S)Nc2ccc(Cl)cc2)cc1
inhibition in vivo at 10 mg/kg (Mus musculus [1]): 97.5%
Activity (Mus musculus [2]): Dose-dependent effect
ED50 (Mus musculus [2]): 6.15 µmol/kg

COc1ccc(/C=C/C(=O)c2ccc(NC(=O)Nc3ccc(Cl)cc3)cc2)cc1
inhibition in vivo at 10 mg/kg (Mus musculus [1]): 84.4%
Activity (Mus musculus [2]): Dose-dependent effect
ED50 (Mus musculus [2]): 31.1 µmol/kg

O=C(/C=C/c1ccccc1)c1ccc(NC(=S)Nc2ccc(Cl)cc2)cc1
inhibition in vivo at 10 mg/kg (Mus musculus [7]): 62.6%
ED50 (Mus musculus [8]): 62.1 µmol/kg
inhibition in vivo at 100 mg/kg (Mus musculus [9]): 43.4%
inhibition in vivo at 6 mg/kg (Mus musculus [10]): 51%
inhibition in vivo at 30 mg/kg (Mus musculus [11]): 58.3%
Activity (Mus musculus [12]): Dose-dependent effect
ED50 (Mus musculus [12]): 26.9 µmol/kg
inhibition in vivo at 10 mg/kg (Mus musculus [13]): 42.6%
inhibition in vivo at 30 mg/kg (Mus musculus [14]): 78.7%
inhibition in vivo at 10 mg/kg (Mus musculus [15]): 37.8%
Activity (Mus musculus [3]): Dose-dependent effect
ED50 (Mus musculus [3]): 69.3 µmol/kg
inhibition in vivo at 30 mg/kg (Mus musculus [16]): 53.9%
ED50 (Mus musculus [4]): 378 µmol/kg
inhibition in vivo at 10 mg/kg (Mus musculus [1]): 94.5%
inhibition in vivo at 50 mg/kg (Mus musculus [17]): 23.5%
inhibition in vivo at 200 mg/kg (Mus musculus [18]): 55%
Activity (Mus musculus [2]): Dose-dependent effect
ED50 (Mus musculus [2]): 3.03 µmol/kg
Activity (Mus musculus [19]): inactive
Activity (Mus musculus [5]): inactive

O=C(/C=C/c1ccc(Cl)cc1)c1ccc(NC(=S)Nc2ccc(Cl)cc2)cc1
inhibition in vivo at 10 mg/kg (Mus musculus [1]): 100%
Activity (Mus musculus [2]): Dose-dependent effect
ED50 (Mus musculus [2]): 7.59 µmol/kg

O=C(Nc1ccc(Cl)cc1)Nc1ccc(C(=O)/C=C/c2ccc(Cl)cc2)cc1
inhibition in vivo at 10 mg/kg (Mus musculus [1]): 51%
Activity (Mus musculus [2]): Dose-dependent effect
ED50 (Mus musculus [2]): 45.4 µmol/kg

O=C(O)Cc1ccccc1Nc1c(Cl)cccc1Cl [DICLOFENAC]
ED50 (Mus musculus [12]): 34.5 µmol/kg
ED50 (Mus musculus [3]): > 94 µmol/kg

COc1ccc(/C=C/C(=O)c2ccc(NC(=S)Nc3ccc(Cl)cc3)cc2)cc1
inhibition in vivo at 10 mg/kg (Mus musculus [1]): 92%
Activity (Mus musculus [2]): Dose-dependent effect
ED50 (Mus musculus [2]): 10.4 µmol/kg

Cc1c(N(C)CS(=O)(=O)O)c(=O)n(-c2ccccc2)n1C [DIPYRONE SODIUM]
ED50 (Mus musculus [12]): 264 µmol/kg
ED50 (Mus musculus [3]): 154 µmol/kg
inhibition in vivo at 10 mg/kg (Mus musculus [1]): 33%
ED50 (Mus musculus [2]): 162 µmol/kg

Cc1ccc(/C=C/C(=O)c2ccc(NC(=S)Nc3ccc(Cl)cc3)cc2)cc1
inhibition in vivo at 10 mg/kg (Mus musculus [1]): 75.3%
Activity (Mus musculus [2]): Dose-dependent effect
ED50 (Mus musculus [2]): 13.1 µmol/kg
